These results are taken from ChEMBL document CHEMBL4831519, “Discovery of the first-in-class dual PPARδ/γ partial agonist for the treatment of metabolic syndrome” (Eur J Med Chem, 2021).

In data set [1] the target is T1, Peroxisome proliferator-activated receptor alpha (Homo sapiens, UniProt Q07869).
T1 sequence (Q07869 whole entry): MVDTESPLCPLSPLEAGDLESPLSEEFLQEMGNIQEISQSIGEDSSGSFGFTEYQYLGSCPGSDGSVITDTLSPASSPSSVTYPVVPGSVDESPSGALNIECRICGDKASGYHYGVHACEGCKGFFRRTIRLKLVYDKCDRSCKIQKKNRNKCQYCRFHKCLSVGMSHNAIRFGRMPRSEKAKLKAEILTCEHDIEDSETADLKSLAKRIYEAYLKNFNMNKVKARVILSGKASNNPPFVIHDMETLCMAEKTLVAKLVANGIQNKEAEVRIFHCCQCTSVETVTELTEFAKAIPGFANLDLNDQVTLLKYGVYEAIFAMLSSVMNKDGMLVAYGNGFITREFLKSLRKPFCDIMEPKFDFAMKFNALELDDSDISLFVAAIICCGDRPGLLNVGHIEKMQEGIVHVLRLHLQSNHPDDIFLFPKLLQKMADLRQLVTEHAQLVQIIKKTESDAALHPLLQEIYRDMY
The data set is described as follows: Agonist activity at human PPARalpha transfected in human HepG2 cells incubated for 18 hrs by Renilla/Firefly dual-luciferase reporter assay. In kind it is cell-based.

Data set [2] concerns the target T2, Peroxisome proliferator-activated receptor delta (Homo sapiens, UniProt Q03181).
T2 sequence (Q03181 whole entry): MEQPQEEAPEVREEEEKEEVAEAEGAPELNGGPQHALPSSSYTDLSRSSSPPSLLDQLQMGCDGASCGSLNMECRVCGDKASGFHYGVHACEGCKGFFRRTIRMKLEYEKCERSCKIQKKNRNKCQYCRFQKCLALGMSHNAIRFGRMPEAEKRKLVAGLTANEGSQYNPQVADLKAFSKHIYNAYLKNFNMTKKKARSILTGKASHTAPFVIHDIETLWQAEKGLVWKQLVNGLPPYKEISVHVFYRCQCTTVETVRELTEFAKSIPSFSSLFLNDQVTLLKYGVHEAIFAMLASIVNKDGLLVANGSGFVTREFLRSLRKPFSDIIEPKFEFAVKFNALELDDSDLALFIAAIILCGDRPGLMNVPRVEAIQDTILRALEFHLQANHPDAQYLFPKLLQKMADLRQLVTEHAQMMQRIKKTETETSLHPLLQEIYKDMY
The data set is described as follows: Agonist activity at human PPARdelta transfected in human HEK293 cells incubated for 18 hrs by Renilla/Firefly dual-luciferase reporter assay. In kind it is cell-based. (In a reporter assay the amount or activity of a reporter protein is the signal.)

Data set [3] can be described thus: Clearance in Sprague-Dawley rat at 3 mg/kg, po measured for 24 hrs by LC-MS/MS analysis. Format: ADME, organism-based. The following applies: in vivo. The gist of the method:
(§1)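 Male SD rats (eight weeks old at purchase) dosed orally at 3 mg/kg. Plasma profile followed over 0–24 h to derive AUC0–24h, Cmax, CL and T1/2. Values are mean SD of four rats.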

A short description of data set [4]: Cmax in Sprague-Dawley rat at 3 mg/kg, po measured for 24 hrs by LC-MS/MS analysis. The following applies: in vivo. In kind it is ADME, organism-based. More on the design: route oral, dose 3 mg/kg, time 24 hrs. The method, boiled down: as §1
Data set [5] in a line: AUC (0 to 24 hrs) in Sprague-Dawley rat at 3 mg/kg, po measured after 24 hrs by LC-MS/MS analysis. Format: ADME, organism-based. The following applies: in vivo. On the set-up: route oral, time 24 hrs, dose 3 mg/kg. The method, boiled down:
as §1

Data set [6] is described as follows: Half-life in Sprague-Dawley rat at 3 mg/kg, po measured for 24 hrs by LC-MS/MS analysis. Format: ADME, organism-based. The following applies: in vivo. The gist of the method:
as §1

Data set [7] in a line: Toxicity in ob/ob mouse assessed as weight gain at 20 mg/kg, po administered once daily for 30 days and measured every 5 days. The following applies: in vivo, 720 h, time 30 day. Format: organism-based. The gist of the method: (§2)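 Food and water intake measured daily and body weight every 5 days. n = 6, mean SD; Student's t-test vs vehicle, with one-way ANOVA/Tukey.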
Data set [8] in a line: Toxicity in ob/ob mouse assessed as weight gain at 10 mg/kg, po administered once daily for 30 days and measured every 5 days. The following applies: in vivo, 720 h, time 30 day. Format: organism-based. The gist of the method: as §2
A short description of data set [9]: Induction of hepatic steatosis in ob/ob mouse at 10 mg/kg, po administered once daily for 30 days by hematoxylin-eosin staining based histopathological analysis. Format: organism-based. To be noted: in vivo, 720 h, time 30 day. The gist of the method:
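Liver sections were stained with hematoxylin-eosin and viewed at 400× for steatosis and ballooning, with normal controls included.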

Data set [10] is filed under the species Mus musculus. To be noted: dose 10.0 mg/kg, time 30.0 day.
For data set [11], the species on record is Mus musculus. To be noted: dose 10.0 mg/kg, time 30.0 day. The source holds these as a separate data set.
Data set [12] is filed under the species Mus musculus. To be noted: dose 10.0 mg/kg, time 30.0 day. This is another data set of the same source.
For data set [13], the species on record is Mus musculus. The following applies: dose 10.0 mg/kg, time 30.0 day. This is another data set of the same source.
The species named for data set [14] is Mus musculus. To be noted: dose 10.0 mg/kg, time 30.0 day. The source holds these as a separate data set.
The species named for data set [15] is Mus musculus. To be noted: dose 10.0 mg/kg, time 30.0 day. This is another data set of the same source.
The target in data set [16] is T3, Peroxisome proliferator-activated receptor gamma (Homo sapiens, UniProt P37231).
T3 sequence (P37231 whole entry): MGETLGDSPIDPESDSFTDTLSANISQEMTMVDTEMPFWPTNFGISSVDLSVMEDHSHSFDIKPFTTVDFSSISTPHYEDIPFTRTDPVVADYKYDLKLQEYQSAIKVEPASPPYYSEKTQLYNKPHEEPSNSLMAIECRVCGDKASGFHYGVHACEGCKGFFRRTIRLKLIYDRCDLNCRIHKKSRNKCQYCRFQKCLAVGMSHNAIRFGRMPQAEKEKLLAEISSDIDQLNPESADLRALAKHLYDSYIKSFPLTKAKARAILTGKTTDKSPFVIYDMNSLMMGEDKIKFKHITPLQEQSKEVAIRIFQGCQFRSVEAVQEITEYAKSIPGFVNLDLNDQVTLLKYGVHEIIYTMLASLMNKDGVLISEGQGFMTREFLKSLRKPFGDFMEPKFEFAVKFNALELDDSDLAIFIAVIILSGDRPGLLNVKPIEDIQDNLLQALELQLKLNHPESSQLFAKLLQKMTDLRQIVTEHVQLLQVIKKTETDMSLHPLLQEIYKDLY
Kind of data set: Agonist activity at human PPARgamma transfected in human HEK293 cells incubated for 18 hrs by Renilla/Firefly dual-luciferase reporter assay. Format: cell-based.

The source made the active and inactive calls. The rule behind the calls is not given here.

`CCCOc1ccc2c(c1)O/C(=C\c1cc(C)c(OC(C)(C)C(=O)O)c(C)c1)C2=O` had a concentration for a half-maximal effect (EC50) in data set [1] of 6.91 µM.
On the same count and under the same terms, for `Cc1cc(/C=C2\Oc3cc(OCCC(C)C)ccc3C2=O)cc(C)c1OC(C)(C)C(=O)O` the value was 7.72 µM.
Consider `COc1ccc2c(c1)O/C(=C\c1cc(C)c(OCC(=O)O)c(C)c1)C2=O`, for which the concentration for a half-maximal effect (EC50) in data set [1] is greater than 10 µM; in data set [2], 3.22 µM.
For `Cc1cc(/C=C2\Oc3cc(OCC4CC4)ccc3C2=O)cc(C)c1OC(C)(C)C(=O)O`, the apparent clearance CL/F in data set [3] was 0.351 mL/min/kg. Further, the peak concentration (Cmax) in [4] came out at 8670 ng/mL. Further, in data set [5], the exposure AUC(0-t) at 24 h worked out at 51100 ng·h/mL. The compound also showed a half-life in data set [6] of 3.85 h. Besides, the Activity entry in data set [7] is “Non-Toxic”.
`CN(CCOc1ccc(CC2SC(=O)NC2=O)cc1)c1ccccn1` (stereo not given) [ROSIGLITAZONE]: the Activity entry in data set [8] and in data set [9] was “Toxic” in each case. The inhibition result in the data set listed under Mus musculus [10], in the data set listed under Mus musculus [11], in the data set filed under Mus musculus [12], in the data set listed under Mus musculus [13], in the data set filed under Mus musculus [14] and in the data set listed under Mus musculus [15] was “inactive” in each case.
As to `Cc1cc(/C=C2\Oc3cc(OCC(C)C)ccc3C2=O)cc(C)c1OCC(=O)O`, in data set [1], the half-maximal effective concentration (EC50) is greater than 10 µM.
For `CCOc1ccc2c(c1)O/C(=C\c1cc(C)c(OC(C)(C)C(=O)O)c(C)c1)C2=O`, in data set [1], the concentration for a half-maximal effect (EC50) came to 4.64 µM.
Regarding `CSc1ccc(C(=O)/C=C/c2cc(C)c(OC(C)(C)C(=O)O)c(C)c2)cc1` [ELAFIBRANOR], the results for the EC50 in [1] and in [16] were 0.375 µM and 3.96 µM, respectively.
With `CCCOc1ccc2c(c1)O/C(=C\c1cc(C)c(OCC(=O)O)c(C)c1)C2=O`, the EC50 in data set [1] is greater than 10 µM.
Same read-out and setting: the figure for `CCOc1ccc2c(c1)O/C(=C\c1cc(C)c(OCC(=O)O)c(C)c1)C2=O` is greater than 10 µM.
`Cc1cc(/C=C2\Oc3cc(OCC4CC4)ccc3C2=O)cc(C)c1OCC(=O)O` came in with an EC50 in [1] greater than 10 µM.
Take `COc1ccc2c(c1)O/C(=C\c1cc(C)c(OC(C)(C)C(=O)O)c(C)c1)C2=O`: a half-maximal response in data set [1] (EC50) required 3.68 µM.

As usually defined, the EC50 is the concentration giving half of the maximal effect. High values mean lower potency in that assay, low ones higher potency in that assay. By CL/F is commonly meant clearance divided by bioavailability, as obtained after extravascular dosing. Broadly, the Cmax is the peak of the concentration-time curve. Usually AUC(0-t) stands for the area under the concentration-time curve up to a stated or last time point. Low readings indicate low exposure, high ones high exposure. The term half-life denotes how long it takes for the measured level to halve.
